Experimental data from ChEMBL document CHEMBL4152279, “Synthesis, cytotoxic evaluation and target identification of thieno[2,3-d]pyrimidine derivatives with a dithiocarbamate side chain at C2 position” (Eur J Med Chem, 2018).
Activity calls are given as the source filed them. The calls are words filed in the database; no cut-off is given here.

Assays:
[1] = tested on: A549; test: Cell cycle arrest in human A549 cells assessed as accumulation at S phase at cytotoxic IC50 after 24 hrs by propidium iodide staining based flow cytometry (reference value: 32.37 +/- 1.23%); assay type: functional
[2] = tested on: A549; test: Activation of spindle assembly checkpoint in human A549 cells assessed as cells positive for histone H3 phosphorylation at Ser10 residue by measuring mitotic cell population at cytotoxic IC50 after 2 hrs by propidium iodide staining based flow cytometry (reference value: 6.9%); assay type: functional
[3] = tested on: A549; test: Activation of spindle assembly checkpoint in human A549 cells assessed as increase in histone H3 phosphorylation at Ser10 residue at cytotoxic IC50 after 12 to 24 hrs by immunoblot analysis; assay type: functional, cell-based
[4] = tested on: HCT-116; test: Cytotoxicity against human HCT116 cells at 30 uM by MTS assay relative to control; assay type: functional
Procedure, shortened: (§1)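 MTS read-out (CellTiter 96 AQueous One) of proliferation in A549 or HCT-116 cells grown in DMEM with 10% FBS at 37 °C, 5% CO2. Taxol-resistant A549 cells were exposed for 72 h. Compounds were screened at 30 μM versus vehicle, with ≥50% inhibition counted active. Actives were then tested over a concentration range for IC50. Triplicate wells, three independent experiments, mean ± SD.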

[5] = tested on: A549; test: Cytotoxicity against human A549 cells by MTS assay; assay type: functional, cell-based; procedure, shortened: as §1
[6] = tested on: A549; test: Induction of DNA damage in human A549 cells assessed as gamma-H2AX foci formation after 12 hrs by DAPI staining based immunofluorescence assay; assay type: functional, cell-based
Procedure, shortened: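 A549 cells treated 12 h, with camptothecin (2 μM, 2 h) and DMSO as comparators. Cells fixed and immunostained with mouse monoclonal anti-γ-H2AX, nuclei counterstained with DAPI, foci examined by immunofluorescence.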

[7] = tested on: A549; test: Induction of DNA damage in human A549 cells assessed as increase in gamma-H2AX level after 12 hrs by immunoblot analysis; assay type: functional, cell-based
Procedure, shortened: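 A549 cells treated for 12 h, with DMSO as diluent; camptothecin at 2 μM for 2 h served as positive control. Total cell lysates were immunoblotted for γ-H2AX (Ser139 phosphorylated H2AX) and pS345 CHK1. Immunofluorescence for γ-H2AX foci with DAPI counterstain was run in parallel.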

[8] = tested on: A549; test: Activation of spindle assembly checkpoint in human A549 cells assessed as mitotic index by measuring cells positive for histone H3 phosphorylation at Ser10 residue at cytotoxic IC50 after 2 hrs by FITC staining based immunofluorescence assay (reference value: 2.67 +/- 0.21); assay type: functional
[9] = species on record: Sus scrofa; test: Inhibition of porcine tubulin polymerization after 60 mins by spectrometric method
Procedure, shortened: (§2)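 Purified tubulin was incubated at 37 °C with compound at 5, 10 or 20 μM, with DMSO as vehicle. Polymerization was followed as the rise in absorbance at 340 nm over 60 min. Taxol (10 μM) and nocodazole (10 μM) served as controls. Three independent experiments were run.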

[10] = tested on: A549; test: Cell cycle arrest in human A549 cells assessed as accumulation at G0/G1 phase at cytotoxic IC50 after 24 hrs by propidium iodide staining based flow cytometry (reference value: 46.39 +/- 1.75%); assay type: functional
[11] = tested on: A549; test: Cell cycle arrest in human A549 cells assessed as accumulation at G0/G1 phase at 0.5 times cytotoxic IC50 after 24 hrs by propidium iodide staining based flow cytometry (reference value: 46.39 +/- 1.75%); assay type: functional
[12] = tested on: HeLa; test: Cytotoxicity against human HeLa cells at 30 uM by MTS assay; assay type: functional, cell-based
[13] = tested on: MCF7; test: Cytotoxicity against human MCF7 cells at 30 uM by MTS assay; assay type: functional, cell-based
[14] = tested on: A549; test: Induction of DNA damage in human A549 cells assessed as increase in CHK1 phosphorylation level after 12 hrs by immunoblot analysis; assay type: functional, cell-based
Procedure, shortened: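 A549 cells treated 12 h, with camptothecin (2 μM, 2 h) and DMSO as comparators. Total lysates immunoblotted for γ-H2AX and pS345 CHK1.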

[15] = tested on: A549; test: Cell cycle arrest in human A549 cells assessed as accumulation at S phase at 0.5 times cytotoxic IC50 after 24 hrs by propidium iodide staining based flow cytometry (reference value: 32.37 +/- 1.23%); assay type: functional
[16] = tested on: MDA-MB-231; test: Cytotoxicity against human MDA-MB-231 cells at 30 uM by MTS assay; assay type: functional, cell-based
[17] = tested on: A549; test: Cell cycle arrest in human A549 cells assessed as accumulation at G2/M phase at cytotoxic IC50 after 24 hrs by propidium iodide staining based flow cytometry (reference value: 20.95 +/- 0.8%); assay type: functional
[18] = tested on: A549; test: Cell cycle arrest in human A549 cells assessed as accumulation at G0/G1 phase at 1.5 times cytotoxic IC50 after 24 hrs by propidium iodide staining based flow cytometry (reference value: 46.39 +/- 1.75%); assay type: functional
[19] = tested on: A549; test: Activation of spindle assembly checkpoint in human A549 cells assessed as mitotic index by measuring cells positive for histone H3 phosphorylation at Ser10 residue at cytotoxic IC50 after 4 hrs by FITC staining based immunofluorescence assay (reference value: 3.3 +/- 0.17); assay type: functional
[20] = tested on: A549; test: Activation of spindle assembly checkpoint in human A549 cells assessed as mitotic index by measuring cells positive for histone H3 phosphorylation at Ser10 residue at cytotoxic IC50 after 16 hrs by FITC staining based immunofluorescence assay (reference value: 3.23 +/- 0.15); assay type: functional
[21] = tested on: HCT-116; test: Cytotoxicity against human HCT116 cells by MTS assay; assay type: functional, cell-based; procedure, shortened: as §1
[22] = tested on: A549; test: Activation of spindle assembly checkpoint in human A549 cells assessed as cells positive for histone H3 phosphorylation at Ser10 residue by measuring mitotic cell population at cytotoxic IC50 after 8 hrs by propidium iodide staining based flow cytometry (reference value: 6.9%); assay type: functional
[23] = tested on: A549; test: Cell cycle arrest in human A549 cells assessed as accumulation at S phase at 1.5 times cytotoxic IC50 after 24 hrs by propidium iodide staining based flow cytometry (reference value: 32.37 +/- 1.23%); assay type: functional
[24] = tested on: A549; test: Cell cycle arrest in human A549 cells assessed as accumulation at G2/M phase after 24 hrs by propidium iodide staining based flow cytometry; assay type: functional
[25] = tested on: A549; test: Cell cycle arrest in human A549 cells assessed as accumulation at G2/M phase at 0.5 times cytotoxic IC50 after 24 hrs by propidium iodide staining based flow cytometry (reference value: 20.95 +/- 0.8%); assay type: functional
[26] = tested on: A549; test: Cell cycle arrest in human A549 cells assessed as accumulation at G2/M phase at 1.5 times cytotoxic IC50 after 24 hrs by propidium iodide staining based flow cytometry (reference value: 20.95 +/- 0.8%); assay type: functional
[27] = tested on: A549; test: Activation of spindle assembly checkpoint in human A549 cells assessed as increase in BubR1 phosphorylation at cytotoxic IC50 after 6 to 24 hrs by immunoblot analysis; assay type: functional, cell-based
[28] = tested on: A549; test: Cytotoxicity against human A549 cells at 30 uM by MTS assay relative to control; assay type: functional; procedure, shortened: as §1
[29] = tested on: A549; test: Activation of spindle assembly checkpoint in human A549 cells assessed as mitotic index by measuring cells positive for histone H3 phosphorylation at Ser10 residue at cytotoxic IC50 after 8 hrs by FITC staining based immunofluorescence assay (reference value: 3.17 +/- 0.15); assay type: functional
[30] = tested on: A549; test: Activation of spindle assembly checkpoint in human A549 cells assessed as cells positive for histone H3 phosphorylation at Ser10 residue by measuring mitotic cell population at cytotoxic IC50 after 4 hrs by propidium iodide staining based flow cytometry (reference value: 6.9%); assay type: functional
[31] = tested on: HT-29; test: Cytotoxicity against human HT-29 cells at 30 uM by MTS assay; assay type: functional, cell-based
[32] = tested on: A549; test: Activation of spindle assembly checkpoint in human A549 cells assessed as cells positive for histone H3 phosphorylation at Ser10 residue by measuring mitotic cell population at cytotoxic IC50 after 16 hrs by propidium iodide staining based flow cytometry (reference value: 6.9%); assay type: functional
[33] = tested on: A549; test: Antiproliferative activity against human A549 cells after 72 hrs by MTS assay; assay type: functional, cell-based; conditions: A549, 72 h; procedure, shortened: as §1
[34] = tested on: A549; test: Cell cycle arrest in human A549 cells assessed as accumulation at G0/G1 phase at 0.1 uM after 24 hrs by propidium iodide staining based flow cytometry (reference value: 46.39 +/- 1.75%); assay type: functional
[35] = tested on: A549; test: Cell cycle arrest in human A549 cells assessed as accumulation at G2/M phase at 0.1 uM after 24 hrs by propidium iodide staining based flow cytometry (reference value: 20.95 +/- 0.8%); assay type: functional
[36] = tested on: A549; test: Cell cycle arrest in human A549 cells assessed as accumulation at S phase at 0.1 uM after 24 hrs by propidium iodide staining based flow cytometry (reference value: 32.37 +/- 1.23%); assay type: functional
[37] = tested on: A549; test: Activation of spindle assembly checkpoint in human A549 cells assessed as mitotic index by measuring cells positive for histone H3 phosphorylation at Ser10 residue at 340 nM after 4 hrs by FITC staining based immunofluorescence assay (reference value: 3.3 +/- 0.17); assay type: functional
[38] = tested on: A549; test: Activation of spindle assembly checkpoint in human A549 cells assessed as mitotic index by measuring cells positive for histone H3 phosphorylation at Ser10 residue at 340 nM after 16 hrs by FITC staining based immunofluorescence assay (reference value: 3.23 +/- 0.15); assay type: functional
[39] = tested on: A549; test: Activation of spindle assembly checkpoint in human A549 cells assessed as mitotic index by measuring cells positive for histone H3 phosphorylation at Ser10 residue at 340 nM after 8 hrs by FITC staining based immunofluorescence assay (reference value: 3.17 +/- 0.15); assay type: functional
[40] = tested on: A549; test: Activation of spindle assembly checkpoint in human A549 cells assessed as mitotic index by measuring cells positive for histone H3 phosphorylation at Ser10 residue at 340 nM after 2 hrs by FITC staining based immunofluorescence assay (reference value: 2.67 +/- 0.21); assay type: functional
[41] = species on record: Sus scrofa; test: Inhibition of porcine tubulin polymerization at 10 uM after 60 mins by spectrometric method; procedure, shortened: as §2

## Cc1cc2c(=O)[nH]c(CSC(=S)NCc3ccc(C#N)cc3)nc2s1
[1]
  Activity: 19.85%
[2]
  Activity: 6.9%
[3]
  Activity: Active
[4]
  Activity: >=50%
[5]
  IC50: 4.78 µM
[6]
  Activity: inactive
[7]
  Activity: inactive
[8]
  Activity_index: 6.63
[9]
  inhibition: Dose-dependent effect
[10]
  Activity: 24.24%
[11]
  Activity: 43.91%
[12]
  Activity: inactive
[13]
  Activity: inactive
[14]
  Activity: inactive
[15]
  Activity: 30.89%
[16]
  Activity: inactive
[17]
  Activity: 55.74%
[18]
  Activity: 17%
[19]
  Activity_index: 9.67
[20]
  Activity_index: 19.17
[21]
  IC50: 22.6 µM
[22]
  Activity: 13.7%
[23]
  Activity: 18.45%
[24]
  Activity: Dose-dependent effect
[25]
  Activity: 23.59%
[26]
  Activity: 61.89%
[27]
  Activity: Active
[28]
  Activity: >=50%
[29]
  Activity_index: 15.6
[30]
  Activity: 10.2%
[31]
  Activity: inactive
[32]
  Activity: 19.5%
[33]
  IC50: 7.31 µM

## CC(=O)O[C@H]1C(=O)[C@@]2(C)[C@H]([C@H](OC(=O)c3ccccc3)[C@]3(O)C[C@H](OC(=O)[C@H](O)[C@@H](NC(=O)c4ccccc4)c4ccccc4)C(C)=C1C3(C)C)[C@]1(OC(C)=O)CO[C@@H]1C[C@@H]2O [PACLITAXEL]
[34]
  Activity: 5.86%
[35]
  Activity: 74.17%
[36]
  Activity: 24.56%
[33]
  IC50: > 30 µM

## COC(=O)Nc1nc2cc(C(=O)c3cccs3)ccc2[nH]1 [NOCODAZOLE]
[37]
  Activity_index: 14.57
[38]
  Activity_index: 57.93
[39]
  Activity_index: 28.57
[40]
  Activity_index: 9.83
[41]
  inhibition: Active
